Experimental findings from ChEMBL document CHEMBL4613280, “Development of Pyrazolo[3,4-d]pyrimidine Kinase Inhibitors as Potential Clinical Candidates for Glioblastoma Multiforme” (ACS Med Chem Lett, 2020) are described below.

A short description of data set [1]: Cytotoxicity against human GCE28 cells derived from central tumor core of GBM patient assessed as reduction in cell viability measured after 48 hrs by Prestoblue assay. Format: functional, cell-based. The method, boiled down: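 Compounds diluted in DMEM containing 10% FBS and applied for 48 h. Viability read by PrestoBlue. IC50 calculated from three independent experiments, mean ± SE. Two-way ANOVA with Dunnett's multiple comparisons test.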

The species entered for data set [2] is Homo sapiens. In words: Induction of apoptosis in human GCE28 cells assessed as increase in caspase 3/7 activation at 12.5 uM measured after 48 hrs by CellEvent caspase 3/7 probe based fluorescence analysis. Format: functional, cell-based. An outline of the steps:
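Cells exposed 48 h to compounds diluted in 10% FBS DMEM. Activated caspase-3/7 detected with the CellEvent probe. Staurosporine 10.0 μM served as reference inducer. Mean ± SEM (n = 3). Two-way ANOVA with Dunnett's test.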

The species entered for data set [3] is Homo sapiens. Briefly: Induction of apoptotic death in human GIN28 cells assessed as presence of apoptotic bodies at 12.5 uM measured after 48 hrs by Hoechst 33342/propidium iodide staining based fluorescence microscopy analysis. The format is functional, cell-based. The method, boiled down:
(§1)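 Cells dosed 48 h with 12.5 μM inhibitor, with 70% ethanol or DMEM (negative) as controls. Nuclei then double-stained with Hoechst 33342 and propidium iodide and examined by fluorescence microscopy.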

Data set [4] is filed under the species Homo sapiens. In words: Induction of necrosis in human GCE28 cells assessed as induction of nuclear membrane permeability at 12.5 uM measured after 48 hrs by Hoechst 33342/propidium iodide staining based fluorescence microscopy analysis. The format is functional, cell-based. The method, boiled down: as §1
Data set [5] in a line: Synergistic cytotoxicity against human GCE28 cells assessed as combination index measured after 48 hrs in presence of 3-(4-chlorophenyl)-1-(2-chloro-2-phenylethyl)pyrazolo[3,4-d]pyrimidin-4-amine by Chou-Talalay assay. The format is functional. An outline of the steps:
(§2)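 Each drug pair dosed at a 1:1 molar ratio on the GBM lines and incubated 48 h. CI computed from three independent IC50 experiments (n = 3), reported as mean ± SD.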

Data set [6] in a line: Additive cytotoxicity against human GIN8 cells assessed as combination index measured after 48 hrs in presence of 2-[[4-(2-phenylethylamino)-1-[styryl]pyrazolo[3,4-d]pyrimidin-6-yl]amino]ethanol by Chou-Talalay assay. Format: functional. The method, boiled down: as §2
Data set [7] can be described thus: Additive cytotoxicity against human GCE28 cells assessed as combination index measured after 48 hrs in presence of 2-[[4-(2-phenylethylamino)-1-[styryl]pyrazolo[3,4-d]pyrimidin-6-yl]amino]ethanol by Chou-Talalay assay. Format: functional. An outline of the steps: as §2
Data set [8] is filed under the species Homo sapiens. Briefly: Cytotoxicity against human GIN28 cells assessed as cell viability at 5 ug/ml measured after 48 hrs using compound suspended in PBS by Prestoblue assay. Format: functional, cell-based. The method, boiled down: (§3)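 Inhibitor either dissolved in DMSO, inkjet-printed into polymer, or suspended in PBS, then diluted in DMEM. Polymer-alone and untreated controls included. Viability read by PrestoBlue after 48 h, mean ± SD.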

Data set [9] in a line: Apparent water solubility of the compound in PBS formulated with 900 ug/ml polymer Tween 80 at 100 ug/ml by UV-Visible spectral analysis. Format: physicochemical. To be noted: buffer.
For data set [10], the species on record is Homo sapiens. Briefly: Cytotoxicity against human GCE28 cells assessed as reduction in cell viability at 5 ug/ml measured after 48 hrs using Pluronic-F68-formulated compound by Prestoblue assay. Format: functional, cell-based. An outline of the steps: as §3
Data set [11] is filed under the species Homo sapiens. In words: Cytotoxicity against human GIN8 cells assessed as reduction in cell viability at 5 ug/ml measured after 48 hrs using Tween 80-formulated compound by Prestoblue assay. Format: functional, cell-based. An outline of the steps:
as §3

The species named for data set [12] is Homo sapiens. Briefly: Cytotoxicity against human GCE28 cells assessed as reduction in cell viability at 5 ug/ml measured after 48 hrs using Tween 80-formulated compound by Prestoblue assay. The format is functional, cell-based. An outline of the steps:
as §3

Active and inactive are the calls of the source. The rule behind the calls is not given here.

As for `ClC(Cn1ncc2c(Nc3cccc(Br)c3)nc(SCCN3CCOCC3)nc21)c1ccccc1` (configuration not stated), the half-maximal inhibitory concentration (IC50) in data set [1] was 7.2 µM. Moreover, the outcome in the data set filed under Homo sapiens [2], in the data set listed under Homo sapiens [3], in the data set filed under Homo sapiens [10], in the data set listed under Homo sapiens [11] and in the data set filed under Homo sapiens [12] was Active. The result in the data set filed under Homo sapiens [4] and in the data set listed under Homo sapiens [8] was inactive. For the same compound, the CI in [5] came to 0.88; in data set [6] it was 0.99; in [7] it was 0.97. In addition, in data set [9], the solubility result is “Soluble”.

By IC50 is commonly meant the midpoint of a concentration-inhibition curve.
